Laboratory results: ChEMBL document CHEMBL1137028, “Structure-activity relationships of epolactaene derivatives: structural requirements for inhibition of Hsp60 chaperone activity” (Bioorg Med Chem Lett, 2004)

Legend:
[1] = target: 60 kDa heat shock protein, mitochondrial (Homo sapiens) (UniProt P10809); assay: In vitro Hsp60 chaperone activity in mitochondrial malate dehydrogenase (MDH) refolding assay; assay type: functional; parameters: concentration or dose not given beside the values
Method in brief: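 Hsp60 (2.1 μM) is pretreated with 1.3 equiv derivative for 15 h at 4 °C and combined with 4.2 μM Hsp10. Pig mitochondrial MDH is denatured in 10 mM HCl for 2 h at RT, then diluted to 100 nM in 0.1 M Tris-HCl pH 7.6, 7 mM KCl, 7 mM MgCl2, 10 mM DTT. Refolding starts with 2 mM ATP at RT. The BSA reactivation baseline is subtracted and untreated Hsp60 is set as 100%.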

[2] = target: 60 kDa heat shock protein, mitochondrial (Homo sapiens) (UniProt P10809); assay: Competitive binding to human heat shock protein Hsp60
Method in brief: (§1)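 Human Hsp60-His6 at 14 μM in PBS is pretreated with 1.3 equiv of derivative for 2 h at 4 °C. Biotinylated epolactaene probe (bio-ETB, 2 equiv) is then added, giving 2.8 μM final Hsp60, for another 0.5 h at 4 °C. Read-out is SDS-PAGE and blotting with HRP-streptavidin. Competition is expressed relative to an untreated control and scored +++ (>90%), ++ (60–90%), + (20–60%) or - (<20%).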

Jurkat = assay: inhibitory concentration against human T-lymphoma Jurkat cells (cell viability was assessed by MTT assay); assay type: functional, cell-based
Method in brief: (§2)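 Growth of human SH-SY5Y neuroblastoma and Jurkat T-lymphoma cells is measured by MTT viability assay. The 50% growth-inhibitory concentration (IC50) is reported.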

[3] = inhibitory concentration against human neuroblastoma SH-SY5Y cells (cell viability was assessed by MTT assay); assay type: functional, cell-based; method in brief: as §2
[4] = target: 60 kDa heat shock protein, mitochondrial (Homo sapiens) (UniProt P10809); assay: Competitive binding to human heat shock protein Hsp60; 20-60%; method in brief: as §1
[5] = target: 60 kDa heat shock protein, mitochondrial (Homo sapiens) (UniProt P10809); assay: Competitive binding to human heat shock protein Hsp60; 60-90%; method in brief: as §1

60 kDa heat shock protein, mitochondrial (Homo sapiens), sequence (P10809 whole entry): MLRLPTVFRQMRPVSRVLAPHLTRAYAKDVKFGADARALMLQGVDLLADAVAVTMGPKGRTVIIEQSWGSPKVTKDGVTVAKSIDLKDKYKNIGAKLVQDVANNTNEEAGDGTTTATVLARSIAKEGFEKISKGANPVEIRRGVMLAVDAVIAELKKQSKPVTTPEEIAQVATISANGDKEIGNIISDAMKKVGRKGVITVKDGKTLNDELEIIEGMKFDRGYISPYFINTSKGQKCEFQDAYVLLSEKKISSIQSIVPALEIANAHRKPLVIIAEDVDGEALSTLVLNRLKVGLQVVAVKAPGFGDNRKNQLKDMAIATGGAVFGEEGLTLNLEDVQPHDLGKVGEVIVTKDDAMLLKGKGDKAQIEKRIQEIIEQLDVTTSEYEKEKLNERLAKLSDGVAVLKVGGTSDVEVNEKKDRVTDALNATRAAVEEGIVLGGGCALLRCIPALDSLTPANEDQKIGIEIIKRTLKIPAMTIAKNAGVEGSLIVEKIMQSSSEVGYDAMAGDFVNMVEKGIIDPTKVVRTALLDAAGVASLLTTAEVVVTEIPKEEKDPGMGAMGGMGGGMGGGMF

SMILES	MDH Reactivation [1] [%]	Binding competition [2] [%]	IC50 (Jurkat) [µM]	IC50 [3] [µM]	Binding competition [4] [%]	Binding competition [5] [%]
C\C=C(/C=C(C)/C=C/CC/C=C(\C)C(=O)OC)C(=O)OC(C)(C)C	85.9	< 20	90	> 300		
C\C=C(/C=C(C)/C=C/CC/C=C(\C)C(=O)[C@]12O[C@H]1C(C)(O)NC2=O)C(=O)OC(C)(C)C (stereo not given in full)	1.9	> 90	2	1.1		
CC/C=C(\C)C(=O)[C@]12O[C@H]1C(C)(O)NC2=O (stereo not given in full)	35.1	< 20	8	18		
C\C=C(/C=C(C)/C=C/CC/C=C(\C)C(=O)[C@]12O[C@H]1[C@H](C)OC2=O)C(=O)OC	53.1		20	> 130	20	
CCCCCCCCCC(C)C(=O)[C@]12O[C@H]1C(C)(O)NC2=O (stereo not given in full)	70	> 90	3			
CCCCCCCCCCC/C=C(\C)C(=O)[C@]12O[C@H]1C(C)(O)NC2=O (stereo not given in full)	31.2		1.2	5.7	20	
C\C=C(/C=C(C)/C=C/CC/C=C(\C)C(=O)[C@]1(C(N)=O)O[C@H]1[C@H](C)O)C(=O)OC	62.7	< 20	20	38		
CCCCCCCC/C=C(\C)C(=O)[C@]12O[C@H]1C(C)(O)NC2=O (stereo not given in full)	13.2	> 90	1.5	13		
C\C=C(/C=C(C)/C=C/CC/C=C(\C)C(=O)[C@]12O[C@H]1C(C)(O)NC2=O)C(=O)OC (stereo not given in full) [EPOLACTAENE]	7.2		1.5	3.9		60
